Data reported in paper PMC9685603 (ACS Omega, 2022).
Entries after “also recorded” stand apart in the source; their conditions may differ.

Tested on: HEK 293 cells
Test: MTT cell viability
Assay type: cell-based, human
Conditions: MTT assay, 48 h, studied concentration range 100–0.01 μM
Procedure, shortened: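 Seeding in DMEM with 10% FBS was 8000 cells/well for MCF-7 and MDA-MB-468 and 5000 cells/well for HEK 293. Cells were held 24 h at 37 °C, 5% CO2, humidified, then exposed to test compounds at varied concentrations for 48 h. MTT reagent (5 mg/mL) was added for 2–4 h and formazan dissolved in DMSO. Absorbance was read at 570/690 nm and % survival calculated.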

Q: Which “toxicity against HEK 293 noncancerous cells” value does the source give for `O=S(=O)(NN=Cc1cn(CCN2CCOCC2)c2ccccc12)c1ccc(Cl)cc1` [Compound 5f, 4-Chloro-N′-((1-(2-morpholinoethyl)-1H-indol-3-yl)methylene)benzenesulfonohydrazide] here?
A: The value was “biocompatible; also recorded: nontoxic”.
